From ChEMBL document CHEMBL3217512, “Indole/triazole conjugates are selective inhibitors and inducers of bacterial biofilms” (Medchemcomm, 2013)

What was measured:
[1] = test system: Staphylococcus aureus; assay: Antimicrobial activity against methicillin-resistant Staphylococcus aureus BAA 44 assessed as effect on planktonic growth at IC50 after 2 to 24 hrs by colony count method; type: organism-based; settings: in vivo
[2] = test system: Staphylococcus aureus; assay: Antimicrobial activity against Staphylococcus aureus 29213 assessed as effect on planktonic growth at IC50 after 2 to 24 hrs by colony count method; type: organism-based; settings: in vivo
[3] = test system: Acinetobacter baumannii; assay: Antimicrobial activity against Acinetobacter baumannii 19606 assessed as effect on planktonic growth at IC50 after 2 to 24 hrs by colony count method; design: species or system ATCC 19606
[4] = test system: Escherichia coli; assay: Antimicrobial activity against Escherichia coli K-12 ER2718 assessed as effect on planktonic growth at IC50 after 2 to 24 hrs by colony count method; type: organism-based
[5] = test system: Staphylococcus aureus; assay: Antimicrobial activity against methicillin-resistant Staphylococcus aureus BAA 44 assessed as effect on planktonic growth at IC50 after 2 to 24 hrs; type: organism-based; settings: in vivo
[6] = test system: Staphylococcus aureus; assay: Antimicrobial activity against Staphylococcus aureus 29213 assessed as effect on planktonic growth at IC50 after 2 to 24 hrs; type: organism-based; settings: in vivo
[7] = test system: Acinetobacter baumannii; assay: Antimicrobial activity against Acinetobacter baumannii 19606 assessed as effect on planktonic growth at IC50 after 2 to 24 hrs; design: species or system ATCC 19606
[8] = test system: Escherichia coli; assay: Antimicrobial activity against Escherichia coli K-12 ER2718 assessed as effect on planktonic growth at IC50 after 2 to 24 hrs; type: organism-based
[9] = test system: Staphylococcus aureus; assay: Inhibition of biofilm formation in methicillin-resistant Staphylococcus aureus BAA 44 at 150 uM after 24 hrs by crystal violet staining-based assay relative to control; type: functional; settings: BAA 44, 24 h
Method in brief: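 Static biofilm development in MRSA, read out by crystal violet staining against an untreated control. Initial screen at 150 μM. Inhibitors then went to dose-response, with IC50 taken as the concentration giving 50% inhibition of biofilm growth. Induction was judged at 50 μM: under 50% induction counted as "inducer", over 50% as "strong inducer".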

[10] = test system: Staphylococcus aureus; assay: Inhibition of biofilm formation in Staphylococcus aureus 29213 at 150 uM after 24 hrs by crystal violet staining-based assay relative to control; type: functional; settings: Staphylococcus aureus, 29213, 24 h
[11] = test system: Acinetobacter baumannii; assay: Inhibition of biofilm formation in Acinetobacter baumannii 19606 at 150 uM after 24 hrs by crystal violet staining-based assay relative to control; type: functional; settings: ATCC 19606 = CIP 70.34 = JCM 6841, 24 h
[12] = test system: Escherichia coli; assay: Inhibition of biofilm formation in Escherichia coli K-12 ER2718 at 150 uM after 24 hrs by crystal violet staining-based assay relative to control; type: functional; settings: K-12 ER2718, 24 h
[13] = test system: Escherichia coli; assay: Antimicrobial activity against Escherichia coli K-12 ER2718 assessed as effect on planktonic growth at PC75 after 2 to 24 hrs by colony count method; type: organism-based; settings: in vivo
[14] = test system: Escherichia coli; assay: Antimicrobial activity against Escherichia coli K-12 ER2718 assessed as effect on planktonic growth at PC50 after 2 to 24 hrs by colony count method; type: organism-based; settings: in vivo
[15] = test system: Escherichia coli; assay: Antimicrobial activity against Escherichia coli K-12 ER2718 assessed as effect on planktonic growth at PC25 after 2 to 24 hrs by colony count method; type: organism-based
[16] = test system: Escherichia coli; assay: Antimicrobial activity against Escherichia coli K-12 ER2718 assessed as effect on planktonic growth at PC75 after 2 to 24 hrs; type: organism-based; settings: in vivo
[17] = test system: Escherichia coli; assay: Antimicrobial activity against Escherichia coli K-12 ER2718 assessed as effect on planktonic growth at PC50 after 2 to 24 hrs; type: organism-based
[18] = test system: Escherichia coli; assay: Antimicrobial activity against Escherichia coli K-12 ER2718 assessed as effect on planktonic growth at PC25 after 2 to 24 hrs; type: organism-based
[19] = test system: Escherichia coli; assay: Induction of biofilm formation in Escherichia coli K-12 ER2718 at 50 uM after 24 hrs by crystal violet staining-based assay relative to control; type: functional
Method in brief: (§1)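 Static biofilm assay with compounds at 50 μM and crystal violet read-out, relative to an untreated control. Compounds increasing biofilm by less than 50% were called inducers, and by more than 50% strong inducers.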

[20] = test system: Escherichia coli; assay: Antimicrobial activity against Escherichia coli K-12 ER2718 assessed as effect on planktonic growth at 50 uM after 2 to 24 hrs; type: organism-based
Method in brief: (§2)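 Growth curve analysis of planktonic bacteria with each biofilm inducer at 50 μM, used to assess toxicity.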

[21] = test system: Staphylococcus aureus; assay: Antimicrobial activity against Staphylococcus aureus 29213 assessed as effect on planktonic growth at PC75 after 2 to 24 hrs by colony count method; type: organism-based; settings: in vivo
[22] = test system: Staphylococcus aureus; assay: Antimicrobial activity against Staphylococcus aureus 29213 assessed as effect on planktonic growth at PC50 after 2 to 24 hrs by colony count method; type: organism-based; settings: in vivo
[23] = test system: Staphylococcus aureus; assay: Antimicrobial activity against Staphylococcus aureus 29213 assessed as effect on planktonic growth at PC25 after 2 to 24 hrs by colony count method; type: organism-based; settings: in vivo
[24] = test system: Staphylococcus aureus; assay: Antimicrobial activity against Staphylococcus aureus 29213 assessed as effect on planktonic growth at PC75 after 2 to 24 hrs; type: organism-based; settings: in vivo
[25] = test system: Staphylococcus aureus; assay: Antimicrobial activity against Staphylococcus aureus 29213 assessed as effect on planktonic growth at PC50 after 2 to 24 hrs; type: organism-based; settings: in vivo
[26] = test system: Staphylococcus aureus; assay: Antimicrobial activity against Staphylococcus aureus 29213 assessed as effect on planktonic growth at PC25 after 2 to 24 hrs; type: organism-based; settings: in vivo
[27] = test system: Staphylococcus aureus; assay: Induction of biofilm formation in Staphylococcus aureus 29213 at 50 uM after 24 hrs by crystal violet staining-based assay relative to control; type: functional; method in brief: as §1
[28] = test system: Staphylococcus aureus; assay: Antimicrobial activity against Staphylococcus aureus 29213 assessed as effect on planktonic growth at 50 uM after 2 to 24 hrs; type: organism-based; method in brief: as §2

Compound | Activity [1] | Activity [2] | Activity [3] | Activity [4] | Activity [5] | Activity [6] | Activity [7] | Activity [8] | inhibition at 150 µM [9] [%] | inhibition at 150 µM [10] [%] | inhibition at 150 µM [11] [%] | inhibition at 150 µM [12] [%] | other results
COc1ccc(CNC(=O)Cn2cc(Cc3c[nH]c4ccccc34)nn2)cc1 | Non-toxic | Non-toxic | Non-toxic | Non-toxic | Non-toxic | Non-toxic | Non-toxic | Non-toxic | < 5 | < 5 | 20 | < 5 | 
CCCCCCNC(=O)Cn1cc(Cc2c[nH]c3ccccc23)nn1 | Non-toxic | Non-toxic | Non-toxic | Non-toxic | Non-toxic | Non-toxic | Non-toxic | Non-toxic | < 5 | < 5 | 25 |  | Activity [13]: Non-toxic; Activity [14]: Non-toxic; Activity [15]: Non-toxic; Activity [16]: Non-toxic; Activity [17]: Non-toxic; Activity [18]: Non-toxic; Activity [19]: <50%; Activity [20]: Non-toxic
O=C(NCCn1cc(Cc2c[nH]c3ccccc23)nn1)c1ccccc1F | Non-toxic | Non-toxic | Non-toxic | Non-toxic | Non-toxic | Non-toxic | Non-toxic | Non-toxic | 35 |  | 15 | < 5 | Activity [21]: Non-toxic; Activity [22]: Non-toxic; Activity [23]: Non-toxic; Activity [24]: Non-toxic; Activity [25]: Non-toxic; Activity [26]: Non-toxic; Activity [27]: <50%; Activity [28]: Non-toxic
O=C(Cn1cc(Cc2c[nH]c3ccccc23)nn1)Nc1ccccc1 | Non-toxic | Non-toxic | Non-toxic | Non-toxic | Non-toxic | Non-toxic | Non-toxic | Non-toxic | < 5 | < 5 | < 5 |  | Activity [13]: Non-toxic; Activity [14]: Non-toxic; Activity [15]: Non-toxic; Activity [16]: Non-toxic; Activity [17]: Non-toxic; Activity [18]: Non-toxic; Activity [19]: <50%; Activity [20]: Non-toxic
CCCCCCc1ccc(C(=O)NCCn2cc(Cc3csc4ccccc34)nn2)cc1 | Non-toxic | Non-toxic | Non-toxic | Non-toxic | Non-toxic | Non-toxic | Non-toxic | Non-toxic | < 5 | < 5 | < 5 | < 5 | 
O=C(NCCn1cc(Cc2csc3ccccc23)nn1)c1ccccc1 | Non-toxic | Non-toxic | Non-toxic | Non-toxic | Non-toxic | Non-toxic | Non-toxic | Non-toxic | < 5 | < 5 | < 5 | 14 | 
COc1ccc(CNC(=O)Cn2cc(Cc3csc4ccccc34)nn2)cc1 | Non-toxic | Non-toxic | Non-toxic | Non-toxic | Non-toxic | Non-toxic | Non-toxic | Non-toxic | < 5 | < 5 | 20 | < 5 | 
O=C(NCCn1cc(Cc2csc3ccccc23)nn1)c1ccccc1F | Non-toxic | Non-toxic | Non-toxic | Non-toxic | Non-toxic | Non-toxic | Non-toxic | Non-toxic | < 5 |  | < 5 | < 5 | Activity [21]: Non-toxic; Activity [22]: Non-toxic; Activity [23]: Non-toxic; Activity [24]: Non-toxic; Activity [25]: Non-toxic; Activity [26]: Non-toxic; Activity [27]: >50%; Activity [28]: Non-toxic
CCCCCCc1ccc(C(=O)NCCn2cc(Cc3c(Br)[nH]c4ccccc34)nn2)cc1 | Non-toxic | Non-toxic | Non-toxic | Non-toxic | Non-toxic | Non-toxic | Non-toxic | Non-toxic | 25 | 40 | 22 |  | Activity [13]: Non-toxic; Activity [14]: Non-toxic; Activity [15]: Non-toxic; Activity [16]: Non-toxic; Activity [17]: Non-toxic; Activity [18]: Non-toxic; Activity [19]: <50%; Activity [20]: Non-toxic
CCCCCCNC(=O)Cn1cc(Cc2csc3ccccc23)nn1 | Non-toxic | Non-toxic | Non-toxic | Non-toxic | Non-toxic | Non-toxic | Non-toxic | Non-toxic | < 5 | < 5 | 20 | < 5 | 
O=C(NCCn1cc(Cc2c[nH]c3ccccc23)nn1)c1ccccc1 | Non-toxic | Non-toxic | Non-toxic | Non-toxic | Non-toxic | Non-toxic | Non-toxic | Non-toxic | < 5 | 23 | < 5 | < 5 | 
